# Measurements gathered from unrelated publications.
# Each line is one published result; the experiments were not run side by side.
# MCU: Calcium uniporter protein, mitochondrial (MCU, Homo sapiens, UniProt Q8NE86)
# BACE1: Beta-secretase 1 (BACE1, Homo sapiens, UniProt P56817)
SMILES,target,read-out,action,technique,pH,setting,IC50
Nc1ncc(-c2nc(N3CCOCC3)nc(N3CCOCC3)n2)c(C(F)F)n1,"Serine/threonine-protein kinase mTOR (MTOR, Homo sapiens, UniProt P42345)",ligand displacement,,TR-FRET,,,49.9 nM
C1CNCN2CNCCNCN(CN1)CNCCNC2.[Co+3],MCU,transporter uptake,inhibitor,,,,131 nM
Brc1cc2c(N3CCNCC3)nccn2c1,BACE1,enzyme activity,inhibitor,FRET,pH 5,,600000 nM
COc1ccc2[nH]cc(CN3CCC(O)(c4ccc(SC)cc4)CC3)c2c1,"D(2) dopamine receptor (DRD2, Homo sapiens, UniProt P14416)",ion current,,,,,250 nM
O=S(=O)([O-])[O-].[Cu+2],"Delta-aminolevulinic acid dehydratase (Homo sapiens, UniProt P13716, C162A/K59N)",enzyme activity,inhibitor,absorbance,pH 8,,2200 nM
Cl.Cl.N.N.N.N.N.N.N.N.[N-3].[Ru+4].[Ru+4],MCU,transporter uptake,inhibitor,,,,8.6 nM
N.N.N.N.N.N.N.N.O=C(O)c1ccccc1.O=C(O)c1ccccc1.[N-3].[Ru+4].[Ru+4],MCU,transporter uptake,inhibitor,,,,13.9 nM
COc1cc(OC)c2c(O)c3c(=O)cc(C)oc3cc2c1,BACE1,enzyme activity,inhibitor,FRET,,,> 100000 nM
COc1ccc(C(=O)O)cc1S(=O)(=O)Nc1ccc(C(F)(F)F)cc1N1CCCCC1,"Endoplasmic reticulum aminopeptidase 2 (ERAP2, Homo sapiens, UniProt Q6P179, K392N)",enzyme activity,inhibitor,,,,44000 nM
N.N.N.N.N.N.N.N.O=C(O)c1cccc1.O=C(O)c1cccc1.[Fe+2].[Fe+2].[N-3].[Ru+4].[Ru+4].c1cccc1.c1cccc1,MCU,transporter uptake,inhibitor,,,,10.5 nM
Cc1ccc(-c2ncn(-c3ccc(Nc4nccc(-c5cccc(N6CCOCC6)c5)n4)cc3)n2)cn1,"Mitogen-activated protein kinase 8 (MAPK8, Homo sapiens, UniProt P45983)",enzyme activity,inhibitor,,,,67 nM
CC(C)C[C@H](NC(=O)[C@H](Cc1ccccc1)NC(=O)[C@H](Cc1ccc(O)cc1)NC(=O)CNC(=O)[C@H](CCCCN)NC(=O)[C@H](CO)NC(=O)[C@H](CCC(N)=O)NC(=O)CNC(=O)[C@@H](NC(=O)[C@H](CO)NC(=O)[C@@H]1CCCN1C(=O)[C@H](CO)NC(=O)[C@H](CCC(N)=O)NC(=O)[C@H](Cc1ccc(O)cc1)NC(=O)[C@H](CCC(=O)O)NC(=O)[C@H](C)NC(=O)[C@H](CCCCN)NC(=O)[C@@H](N)Cc1ccccc1)C(C)C)C(=O)N[C@@H](Cc1ccccc1)C(=O)N[C@@H](CCCNC(=N)N)C(=O)N1CCC[C@H]1C(=O)N[C@@H](CCCNC(=N)N)C(=O)N[C@@H](CC(N)=O)C(N)=O,"Neuromedin-U receptor 2 (Mus musculus, UniProt Q8BZ39)",ligand displacement,,radioligand,,cell membranes,0.03 nM
